Screening data deposited in PubChem BioAssay by several laboratories.
Sampled rows, rich in hits. Any-hit rate of the full collection: about 5.7%.
Calb FLC: C. albicans growth inhibition with fluconazole, primary screen, CaCi-2 strain, Alamar Blue fluorescence; C. albicans CaCi-2 (fluconazole-resistant clinical isolate) + fluconazole, 48 h; growth inhibition, % (test concentration not listed); 0.57% of 300,000 active; AID 1979, 2009;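 active = growth inhibition above about 58% in most replicates, limit read from the data, passing the limit was not always enough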;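 also: all wells also contain fluconazole at 8 µg/ml as a sub-toxic cotreatment; 0% = median of DMSO wells and 100% = median of geldanamycin control wells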
T cruzi inh: inhibitors of intracellular T. cruzi growth, primary screen, luminescence, NIH3T3 host cells; T. cruzi beta-gal in NIH3T3, 90 h; inhibition, % (test concentration not listed); 1.4% of 300,000 active;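 active = mean inhibition across valid replicates above about 55%, limit read from the data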;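 also: signal also drops with host cell toxicity which is not excluded here; 0% = plate median of DMSO wells and 100% = zero luminescence signal; higher percent means less beta-gal luminescence so fewer parasites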
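System: Mouse NIH/3T3 fibroblasts infected with β-gal-expressing T. cruzi Tulahuen C4 | Quantity: NIH/3T3 cells, 5,000 per well | Reagent: 5000 reporter trypomastigotes per well | Dosing: Compound pinned at 50 nL/well, DMSO | Schedule: 3 h host attachment, then at least 90 h co-culture | Detection: GalScreen luminescence, 60 min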
Beta apoptosis: inhibitors of cytokine-induced beta cell apoptosis, primary screen, luminescence; protection from apoptosis, % (test concentration not listed); INS-1E cytokine-induced death, ATP luminescence, 48 h; percent of positive-control rescue, neutral wells zero; 0.8% of 300,000 active;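 active = Every replicate reaches about 75%, or at least half do and their mean reaches it too, limit read from the data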;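 also: 0% = cytokine-treated negative control wells and 100% = positive control rescue; higher means more ATP so stronger rescue from cytokine killing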
SKKanGAS inh: S. pyogenes SKKanGAS growth inhibitors in kanamycin, primary screen, streptokinase expression inhibitor project, SKKanGAS strain, BacTiter-Glo luminescence; AID 1662, 2009; inhibition, % at 7.5 µM; 1.3% of 300,000 active; 6 h;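 active = mean replicate score, as percent of positive control median, at least 50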;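 also: strain carries kanamycin resistance gene driven by streptokinase promoter and grows in 40 µg/ml kanamycin; loss of luminescence reflects streptokinase promoter inhibition or plain growth inhibition; 0% = median of DMSO wells and 100% = positive control at its reference dose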
CSC inhib: cancer stem cell viability inhibitors, primary screen, luminescence; cancer stem cell-like cells viability; inhibition, % at 7.5 µM; 1.1% of 300,000 active; in the data active = inhibition above about 75%; tested in HMLE shEcad cells
Mdm2-MdmX inh: inhibitors of human Mdm2-MdmX association, primary screen, cell-based, luminescence, split luciferase, SaOS-2, uHTS; SaOS-2 split-luciferase Mdm2/MdmX complementation; inhibition, % at 8 µM; 3% of 330,000 active;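 active = inhibition of at least 50% at 8 µM in the primary screen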
Target sequence (O15151 whole entry, looked up): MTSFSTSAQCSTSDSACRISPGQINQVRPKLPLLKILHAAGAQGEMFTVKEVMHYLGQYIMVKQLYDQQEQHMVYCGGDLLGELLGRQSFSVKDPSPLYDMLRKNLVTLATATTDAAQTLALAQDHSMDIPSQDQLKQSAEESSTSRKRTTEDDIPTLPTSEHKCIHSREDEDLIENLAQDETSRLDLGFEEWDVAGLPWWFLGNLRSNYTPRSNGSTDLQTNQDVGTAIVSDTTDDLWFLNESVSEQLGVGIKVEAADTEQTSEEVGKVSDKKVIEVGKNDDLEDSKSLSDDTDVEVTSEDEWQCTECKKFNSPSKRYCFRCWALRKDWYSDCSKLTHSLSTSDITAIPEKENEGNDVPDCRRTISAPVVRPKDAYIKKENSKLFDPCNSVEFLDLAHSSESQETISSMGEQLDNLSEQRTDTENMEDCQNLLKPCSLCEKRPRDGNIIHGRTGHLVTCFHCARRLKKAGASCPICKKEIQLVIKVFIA
Target sequence (Q00987 whole entry, looked up): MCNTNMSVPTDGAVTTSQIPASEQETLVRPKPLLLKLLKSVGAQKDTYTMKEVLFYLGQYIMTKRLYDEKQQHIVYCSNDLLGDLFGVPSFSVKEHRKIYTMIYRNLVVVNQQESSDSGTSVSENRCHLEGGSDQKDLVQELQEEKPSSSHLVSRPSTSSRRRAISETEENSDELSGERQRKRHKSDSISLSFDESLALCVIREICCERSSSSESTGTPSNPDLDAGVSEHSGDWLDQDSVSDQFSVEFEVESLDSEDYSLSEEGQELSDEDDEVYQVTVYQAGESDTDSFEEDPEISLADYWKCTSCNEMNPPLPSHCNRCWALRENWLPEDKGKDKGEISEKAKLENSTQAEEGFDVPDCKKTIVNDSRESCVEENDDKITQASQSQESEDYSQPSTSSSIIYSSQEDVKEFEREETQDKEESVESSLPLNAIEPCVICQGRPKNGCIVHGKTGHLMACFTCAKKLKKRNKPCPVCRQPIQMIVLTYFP
Active calls of the source: *.

Results for CCCCOc1ccc(CSC2=NCCN2)cc1[N+](=O)[O-] ?
Calb FLC: -45; T cruzi inh: 66*; Beta apoptosis: -8; SKKanGAS inh: -1; CSC inhib: 41; Mdm2-MdmX inh: 30

Results for Cc1nn2c(N3CCN(C4CCCC4)CC3)cc(C(C)(C)C)nc2c1-c1ccccc1 ?
Calb FLC: -1; T cruzi inh: -10; Beta apoptosis: -8; SKKanGAS inh: 10; CSC inhib: 22; Mdm2-MdmX inh: 5

What do the screens show for `Cc1ccc(-c2nn3c(C)nnc3s2)cc1NC(=O)c1ccc(-c2cccc(Cl)c2)o1`?
Calb FLC: -9; T cruzi inh: 22; SKKanGAS inh: 26; Mdm2-MdmX inh: -3

How did c1ccc(NC2=NCCN2CCCC2CCCC2)cc1 do in these assays?
Beta apoptosis: 0; CSC inhib: 3; Mdm2-MdmX inh: 9

How did CC(C)(C)c1ccc(NC(=O)N2CCCN(c3c(Cl)cncc3Cl)CC2)cc1 do in these assays?
Calb FLC: 23; T cruzi inh: 13; Beta apoptosis: 3; SKKanGAS inh: 16; CSC inhib: 77*; Mdm2-MdmX inh: 37

What do the screens show for `FC(F)(F)c1cccc(OCCN2CCN(Cc3ccccc3)CC2)c1`?
Calb FLC: -21; T cruzi inh: 39; Beta apoptosis: -1; SKKanGAS inh: -3; CSC inhib: 6; Mdm2-MdmX inh: 19

How did O=C(COc1ccc(-c2ccccc2)cc1)N/N=C/c1ccccc1Br do in these assays?
Calb FLC: -7; T cruzi inh: 4; Beta apoptosis: -7; SKKanGAS inh: 19; CSC inhib: 31; Mdm2-MdmX inh: -5

How did CC(=O)c1ccc(-c2cc([C@H]3[C@H]4C=CC[C@@H](C)[C@@H]4C(=O)N3Cc3ccccc3)ccc2F)cc1 do in these assays?
Calb FLC: -5; T cruzi inh: 33; Beta apoptosis: 0; SKKanGAS inh: 33; CSC inhib: 115*; Mdm2-MdmX inh: 16

Results for CCCCOc1ccc(CN=C(N)N)cc1Cl ?
Calb FLC: -1; T cruzi inh: 6; Beta apoptosis: 36; SKKanGAS inh: 11; CSC inhib: 18; Mdm2-MdmX inh: 47

What do the screens show for `O=C(CS(=O)(=O)Nc1ccc(F)cc1Cl)Nc1ccc(F)cc1Cl`?
Calb FLC: 79*; T cruzi inh: -15; SKKanGAS inh: -1; Mdm2-MdmX inh: -11

What do the screens show for `CN(C)c1nc(N/N=C/c2ccccc2O)nc(Nc2ccc(F)cc2)n1`?
Calb FLC: inconclusive; T cruzi inh: 28; Beta apoptosis: 106*; SKKanGAS inh: 93*; CSC inhib: -1; Mdm2-MdmX inh: 43

How did CO/N=C(/C(=O)N[C@@H]1C(=O)N2C(C(=O)O)=CCS[C@H]12)c1cnc(N)s1 do in these assays?
T cruzi inh: -4; Beta apoptosis: 2; SKKanGAS inh: 99*; CSC inhib: -13

Results for Cc1ccc(S(=O)(=O)N(C)c2ccc(OC(=O)c3cccs3)cc2)cc1 ?
Beta apoptosis: 1; CSC inhib: 3; Mdm2-MdmX inh: 9

What do the screens show for `COc1ccc(CNCC(C)NCc2ccc(OC)c(OC)c2)cc1OC` (configuration not stated)?
Calb FLC: -4; T cruzi inh: 44; Beta apoptosis: -5; SKKanGAS inh: -2; CSC inhib: -11; Mdm2-MdmX inh: 18

What do the screens show for `Cc1nn(-c2ccc([N+](=O)[O-])cc2)c2c1C(c1ccc(OC(F)F)cc1)N1C(=N2)C(=O)Nc2ccccc21` (configuration not stated)?
Calb FLC: 87*; T cruzi inh: 91*; Beta apoptosis: 39; SKKanGAS inh: 6; CSC inhib: 20; Mdm2-MdmX inh: 43

How did Cc1ccc(N(CCC(=O)N2CCOCC2)S(=O)(=O)c2ccccc2)cc1 do in these assays?
Beta apoptosis: -3; CSC inhib: -7; Mdm2-MdmX inh: 18

Results for Cc1ccc(-n2c(=O)[nH]c3ncccc3c2=O)cc1 ?
Calb FLC: 25; T cruzi inh: -4; SKKanGAS inh: -4; CSC inhib: -18; Mdm2-MdmX inh: -10

What do the screens show for `CCOC(=O)c1c(C)[nH]c(C(=O)CSc2nnnn2-c2ccccc2)c1C`?
Calb FLC: -3; T cruzi inh: -10; Beta apoptosis: 9; SKKanGAS inh: -2; CSC inhib: 17; Mdm2-MdmX inh: 20

What do the screens show for `Cc1cccc(Cc2cnc(N3C(=N)SC(c4ccccc4)C3=O)s2)c1` (configuration not stated)?
Calb FLC: -2; T cruzi inh: -7; Beta apoptosis: 12; SKKanGAS inh: 106*; CSC inhib: -11; Mdm2-MdmX inh: 22

What do the screens show for `CC[n+]1c(C)sc2c3ccsc3ccc21`?
Calb FLC: 7; T cruzi inh: 33; Beta apoptosis: -17; SKKanGAS inh: 3; CSC inhib: -6; Mdm2-MdmX inh: -10

How did O=C(CN1c2ccccc2S(=O)(=O)c2ccccc21)Nc1ccccc1F do in these assays?
Calb FLC: -3; T cruzi inh: -2; Beta apoptosis: -1; SKKanGAS inh: -7; CSC inhib: -6; Mdm2-MdmX inh: 25

How did Cc1ccc(NCc2ccccc2F)cc1 do in these assays?
Calb FLC: -23; T cruzi inh: 22; Beta apoptosis: -3; SKKanGAS inh: -1; CSC inhib: 3; Mdm2-MdmX inh: 10

Results for O=C(O)CCn1cc(/C=C/C(=O)c2ccc(Cl)cc2)c(-c2ccc(Br)cc2)n1 ?
Beta apoptosis: -8; CSC inhib: 106*

How did O=C(CCC1CCCN(Cc2cccc(Cl)c2)C1)NCc1ccccc1F (configuration not stated) do in these assays?
Calb FLC: -4; T cruzi inh: 61*; Beta apoptosis: 3; SKKanGAS inh: -24; CSC inhib: -3; Mdm2-MdmX inh: 37

Results for CCOc1ccc(NC(=O)CC2C(=O)N(C)C(=S)N2CCCc2ccccc2)cc1 (configuration not stated) ?
Calb FLC: 3; T cruzi inh: 55*; Beta apoptosis: 2; SKKanGAS inh: 2; CSC inhib: 24; Mdm2-MdmX inh: 13

What do the screens show for `Cc1ccc(C(=O)Nc2ccccc2C(=O)O)cc1NC(=O)COc1c(C)cccc1C`?
Calb FLC: 22; T cruzi inh: 4; Beta apoptosis: -1; SKKanGAS inh: 22; CSC inhib: -17; Mdm2-MdmX inh: 23

How did COc1ccc(CNC(=O)CC2C[C@H](C(=O)N3CCCCC3)[C@@]3(C)c4[nH]c5ccccc5c4CCN3C2=O)cc1OC (some centres not stated) do in these assays?
Beta apoptosis: -6; Mdm2-MdmX inh: 16
